In ChEMBL document CHEMBL2157922, “Synthesis and antifungal activity of diverse C-2 pyridinyl and pyridinylvinyl substituted quinolines” (2012):

Assays:
Aspergillus flavus = test: Antifungal activity against Aspergillus flavus ATCC 9170 after 48 hrs by broth microdilution technique; format: functional; details: ATCC 9170, 48 h
Procedure, shortened: (§1)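 Moulds and dermatophytes were run by CLSI broth microdilution in MOPS-buffered RPMI-1640 at pH 7.0. Aspergillus was incubated at 30 °C and dermatophytes at 28–30 °C, in a moist, dark chamber. MIC100, the lowest concentration with no visible growth, was read visually at a time set by growth of the control fungus.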

Candida albicans [1] = test: Antifungal activity against Candida albicans CCC 125 after 48 hrs by broth microdilution technique; format: functional; details: CCC 125, 48 h
Candida tropicalis = test: Antifungal activity against Candida tropicalis CCC 131 after 48 hrs by broth microdilution technique; format: functional; details: CCC 131, 48 h
Cryptococcus neoformans [2] = test: Antifungal activity against Cryptococcus neoformans IM 042074 after 48 hrs by broth microdilution technique; format: functional; details: IM 042074, 48 h
Procedure, shortened: (§2)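 C. neoformans was tested by 96-well RPMI-1640 microdilution, with DMSO-matched growth and sterility control wells. Plates were incubated 48 h at 30 °C in a moist, dark chamber and read at OD405. % inhibition = 100 − (CTW − SCW)/(GCW − SCW), in duplicate. For the clinical isolates, MIC80 and MIC50 are the lowest concentrations giving 80% and 50% inhibition.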

Cryptococcus neoformans [3] = test: Antifungal activity against Cryptococcus neoformans IM 983036 after 48 hrs by broth microdilution technique; format: functional; details: IM 983036, 48 h; procedure, shortened: as §2
Candida albicans [4] = test: Antifungal activity against Candida albicans CCC 129 after 48 hrs by broth microdilution technique; format: functional; details: CCC 129, 48 h
Candida albicans [5] = test: Antifungal activity against Candida albicans ATCC 10231 at 31.2 ug/ml after 24 hrs; format: functional; details: ATCC 10231, 24 h
Procedure, shortened: (§3)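 C. albicans was grown in 96-well RPMI-1640 broth microdilution with compound wells diluted from DMSO stocks. Growth wells with matched DMSO and sterility wells were included. After 24 h at 30 °C in a moist, dark chamber, OD405 was read. % inhibition = 100 − (CTW − SCW)/(GCW − SCW) OD, done in duplicate.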

Nannizzia gypsea = test: Antifungal activity against Microsporum gypseum CCC 115 after 48 hrs by broth microdilution technique; format: functional; details: CCC 115, 48 h; procedure, shortened: as §1
Aspergillus niger = test: Antifungal activity against Aspergillus niger ATCC 9029 after 48 hrs by broth microdilution technique; format: functional; details: ATCC 9029, 48 h; procedure, shortened: as §1
Aspergillus fumigatus = test: Antifungal activity against Aspergillus fumigatus ATCC 26934 after 48 hrs by broth microdilution technique; format: functional; details: ATCC 26934, 48 h; procedure, shortened: as §1
Trichophyton rubrum = test: Antifungal activity against Trichophyton rubrum CCC 113 after 48 hrs by broth microdilution technique; format: functional; details: CCC 113, 48 h
Candida albicans [6] = test: Antifungal activity against Candida albicans CCC 128 after 48 hrs by broth microdilution technique; format: functional; details: CCC 128, 48 h
[7] = system: Trichophyton mentagrophytes; test: Antifungal activity against Trichophyton mentagrophytes ATCC 9972 after 48 hrs by broth microdilution technique; format: functional; details: ATCC 9972, 48 h; procedure, shortened: as §1
Candida parapsilosis = test: Antifungal activity against Candida parapsilosis CCC 124 after 48 hrs by broth microdilution technique; format: functional; details: Lodderomyces parapsilosis, CCC 124, 48 h
Candida albicans [8] = test: Antifungal activity against Candida albicans ATCC 10231 after 48 hrs by broth microdilution technique; format: functional; details: ATCC 10231, 48 h
Procedure, shortened: (§4)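 Yeasts were tested by CLSI broth microdilution in RPMI-1640 buffered to pH 7.0 with MOPS, with compound from 250 down to 0.98 in DMSO stocks. Trays were held at 30 °C in a moist, dark chamber. MIC100, the lowest concentration giving total visual inhibition against the growth control, was read by eye at 48 h.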

Nakaseomyces glabratus = test: Antifungal activity against Candida glabrata CCC 115 after 48 hrs by broth microdilution technique; format: functional; details: CCC 115, 48 h
Candida albicans [9] = test: Antifungal activity against Candida albicans CCC 127 after 48 hrs by broth microdilution technique; format: functional; details: CCC 127, 48 h
Candida albicans [10] = test: Antifungal activity against Candida albicans ATCC 10231 at 7.8 ug/ml after 24 hrs; format: functional; details: ATCC 10231, 24 h; procedure, shortened: as §3
Candida albicans [11] = test: Antifungal activity against Candida albicans CCC 130 after 24 hrs by broth microdilution technique; details: CCC 130, 24 h
Candida albicans [12] = test: Antifungal activity against Candida albicans CCC 130 after 48 hrs by broth microdilution technique; format: functional; details: CCC 130, 48 h
Candida albicans [13] = test: Antifungal activity against Candida albicans ATCC 10231 at 15.6 ug/ml after 24 hrs; format: functional; details: ATCC 10231, 24 h; procedure, shortened: as §3
Cryptococcus neoformans [14] = test: Antifungal activity against Cryptococcus neoformans IM 972751 after 48 hrs by broth microdilution technique; format: functional; details: IM 972751, 48 h; procedure, shortened: as §2
Cryptococcus neoformans [15] = test: Antifungal activity against Cryptococcus neoformans IM 983040 after 48 hrs by broth microdilution technique; format: functional; details: IM 983040, 48 h; procedure, shortened: as §2
Saccharomyces cerevisiae = test: Antifungal activity against Saccharomyces cerevisiae ATCC 9763 after 48 hrs by broth microdilution technique; format: functional; details: ATCC 9763, 48 h; procedure, shortened: as §4
Candida albicans [16] = test: Antifungal activity against Candida albicans CCC 126 after 48 hrs by broth microdilution technique; format: functional; details: CCC 126, 48 h
Cryptococcus neoformans [17] = test: Antifungal activity against Cryptococcus neoformans ATCC 32264 at 31.2 ug/ml after 48 hrs; format: functional; details: ATCC 32264, 48 h; procedure, shortened: as §2
Cryptococcus neoformans [18] = test: Antifungal activity against Cryptococcus neoformans ATCC 32264 after 48 hrs by broth microdilution technique; format: functional; details: ATCC 32264, 48 h; procedure, shortened: as §4
Cryptococcus neoformans [19] = test: Antifungal activity against Cryptococcus neoformans IM 00319 after 48 hrs by broth microdilution technique; format: functional; details: IM 00319, 48 h; procedure, shortened: as §2
Cryptococcus neoformans [20] = test: Antifungal activity against Cryptococcus neoformans IM 972724 after 48 hrs by broth microdilution technique; format: functional; details: IM 972724, 48 h; procedure, shortened: as §2
Pichia kudriavzevii = test: Antifungal activity against Candida krusei CCC 117 after 48 hrs by broth microdilution technique; format: functional; details: CCC 117, 48 h
Cryptococcus neoformans [21] = test: Antifungal activity against Cryptococcus neoformans ATCC 32264 at 15.6 ug/ml after 48 hrs; format: functional; details: ATCC 32264, 48 h; procedure, shortened: as §2

C(=C\c1ccc2ccccc2n1)/c1ccncc1
80%: inhibition at 31.2 µg/mL (Candida albicans [5]) | inhibition at 15.6 µg/mL (Candida albicans [13]) | inhibition at 31.2 µg/mL (Cryptococcus neoformans [17])
50%: inhibition at 7.8 µg/mL (Candida albicans [10])
31.2 mg/L: MIC50 (Candida tropicalis) | MIC80 (Cryptococcus neoformans [2]) | MIC80 (Cryptococcus neoformans [3]) | MIC80 (Candida albicans [4]) | MIC80 (Candida parapsilosis) | MIC50 (Nakaseomyces glabratus) | MIC80 (Cryptococcus neoformans [14]) | MIC80 (Cryptococcus neoformans [15]) | MIC80 (Candida albicans [16]) | MIC80 (Cryptococcus neoformans [18]) | MIC80 (Cryptococcus neoformans [19]) | MIC80 (Cryptococcus neoformans [20]) | MIC80 (Pichia kudriavzevii)
31 mg/L: MIC (Nannizzia gypsea) | MIC (Trichophyton rubrum) | MIC [7]
15.6 mg/L: MIC80 (Candida albicans [1]) | MIC50 (Candida albicans [4]) | MIC80 (Candida albicans [6]) | MIC80 (Candida albicans [8]) | MIC50 (Candida albicans [9]) | MIC80 (Candida albicans [9]) | MIC80 (Candida albicans [12]) | MIC50 (Candida albicans [16]) | MIC50 (Cryptococcus neoformans [18]) | MIC50 (Pichia kudriavzevii)
62 mg/L: MIC (Candida albicans [8]) | MIC (Saccharomyces cerevisiae) | MIC (Cryptococcus neoformans [18])
7.8 mg/L: MIC50 (Candida albicans [1]) | MIC50 (Cryptococcus neoformans [3]) | MIC50 (Candida albicans [6]) | MIC50 (Candida parapsilosis) | MIC50 (Candida albicans [8]) | MIC50 (Candida albicans [11]) | MIC50 (Cryptococcus neoformans [15]) | MIC50 (Cryptococcus neoformans [19]) | MIC50 (Cryptococcus neoformans [20])
250 mg/L: MFC (Aspergillus flavus) | MFC (Aspergillus fumigatus) | MFC (Candida albicans [8]) | MFC (Saccharomyces cerevisiae)
3.9 mg/L: MIC50 (Cryptococcus neoformans [2]) | MIC50 (Cryptococcus neoformans [14])
125 mg/L: MIC (Aspergillus flavus) | MFC (Nannizzia gypsea) | MIC (Aspergillus niger) | MIC (Aspergillus fumigatus) | MFC (Trichophyton rubrum) | MFC [7] | MFC (Cryptococcus neoformans [18])
62.5 mg/L: MIC80 (Candida tropicalis) | MIC80 (Nakaseomyces glabratus)
> 250 mg/L: MFC (Aspergillus niger)

c1ccc2nc(-c3ccncc3)ccc2c1
250 mg/L: MFC (Candida albicans [8]) | MFC (Saccharomyces cerevisiae)
15.6 mg/L: MIC50 (Candida albicans [1]) | MIC80 (Candida albicans [1]) | MIC50 (Candida tropicalis) | MIC50 (Cryptococcus neoformans [2]) | MIC80 (Candida albicans [4]) | MIC80 (Candida albicans [6]) | MIC50 (Candida parapsilosis) | MIC80 (Candida albicans [8]) | MIC50 (Nakaseomyces glabratus) | MIC80 (Nakaseomyces glabratus) | MIC80 (Candida albicans [9]) | MIC50 (Candida albicans [11]) | MIC50 (Cryptococcus neoformans [15]) | MIC50 (Candida albicans [16]) | MIC50 (Cryptococcus neoformans [18]) | MIC80 (Cryptococcus neoformans [18])
62 mg/L: MIC (Aspergillus flavus) | MFC (Nannizzia gypsea) | MIC (Nannizzia gypsea) | MIC (Aspergillus niger) | MIC (Aspergillus fumigatus) | MFC (Trichophyton rubrum) | MIC (Trichophyton rubrum) | MFC [7] | MIC [7] | MIC (Candida albicans [8]) | MIC (Saccharomyces cerevisiae) | MIC (Cryptococcus neoformans [18])
80%: inhibition at 31.2 µg/mL (Candida albicans [5]) | inhibition at 15.6 µg/mL (Candida albicans [13]) | inhibition at 31.2 µg/mL (Cryptococcus neoformans [17]) | inhibition at 15.6 µg/mL (Cryptococcus neoformans [21])
125 mg/L: MFC (Aspergillus flavus) | MFC (Aspergillus niger) | MFC (Aspergillus fumigatus) | MFC (Cryptococcus neoformans [18])
7.8 mg/L: MIC50 (Cryptococcus neoformans [3]) | MIC50 (Candida albicans [4]) | MIC50 (Candida albicans [6]) | MIC50 (Candida albicans [8]) | MIC50 (Candida albicans [9]) | MIC50 (Cryptococcus neoformans [14])
50%: inhibition at 7.8 µg/mL (Candida albicans [10])
62.5 mg/L: MIC80 (Pichia kudriavzevii)
31.2 mg/L: MIC80 (Candida tropicalis) | MIC80 (Cryptococcus neoformans [2]) | MIC80 (Cryptococcus neoformans [3]) | MIC80 (Candida parapsilosis) | MIC80 (Candida albicans [12]) | MIC80 (Cryptococcus neoformans [14]) | MIC80 (Cryptococcus neoformans [15]) | MIC80 (Candida albicans [16]) | MIC50 (Cryptococcus neoformans [19]) | MIC80 (Cryptococcus neoformans [19]) | MIC50 (Cryptococcus neoformans [20]) | MIC80 (Cryptococcus neoformans [20]) | MIC50 (Pichia kudriavzevii)
